Experimental data published in ChEMBL document CHEMBL1649062, “Integration of lead optimization with crystallography for a membrane-bound ion channel target: discovery of a new class of AMPA receptor positive allosteric modulators” (J Med Chem, 2011).
Converted amounts (≈) assume the structure as drawn.

Key:
[1] = AUC ( 0 to t) in rat at 3 mg/kg, po; assay type: ADME, organism-based, Plasma; design: dose 3 mg/kg, route oral; details: plasma
[2] = target: T1, Glutamate receptor 2 (Homo sapiens, UniProt P42262); assay: Allosteric modulation of human recombinant GluA2 receptor flip isoform expressed in HEK293 cells assessed as potentiation of glutamate-induced calcium influx by Fluo-4/FLIPR method relative to cyclothiazide; assay type: cell-based
T1 sequence (P42262 whole entry, canonical isoform): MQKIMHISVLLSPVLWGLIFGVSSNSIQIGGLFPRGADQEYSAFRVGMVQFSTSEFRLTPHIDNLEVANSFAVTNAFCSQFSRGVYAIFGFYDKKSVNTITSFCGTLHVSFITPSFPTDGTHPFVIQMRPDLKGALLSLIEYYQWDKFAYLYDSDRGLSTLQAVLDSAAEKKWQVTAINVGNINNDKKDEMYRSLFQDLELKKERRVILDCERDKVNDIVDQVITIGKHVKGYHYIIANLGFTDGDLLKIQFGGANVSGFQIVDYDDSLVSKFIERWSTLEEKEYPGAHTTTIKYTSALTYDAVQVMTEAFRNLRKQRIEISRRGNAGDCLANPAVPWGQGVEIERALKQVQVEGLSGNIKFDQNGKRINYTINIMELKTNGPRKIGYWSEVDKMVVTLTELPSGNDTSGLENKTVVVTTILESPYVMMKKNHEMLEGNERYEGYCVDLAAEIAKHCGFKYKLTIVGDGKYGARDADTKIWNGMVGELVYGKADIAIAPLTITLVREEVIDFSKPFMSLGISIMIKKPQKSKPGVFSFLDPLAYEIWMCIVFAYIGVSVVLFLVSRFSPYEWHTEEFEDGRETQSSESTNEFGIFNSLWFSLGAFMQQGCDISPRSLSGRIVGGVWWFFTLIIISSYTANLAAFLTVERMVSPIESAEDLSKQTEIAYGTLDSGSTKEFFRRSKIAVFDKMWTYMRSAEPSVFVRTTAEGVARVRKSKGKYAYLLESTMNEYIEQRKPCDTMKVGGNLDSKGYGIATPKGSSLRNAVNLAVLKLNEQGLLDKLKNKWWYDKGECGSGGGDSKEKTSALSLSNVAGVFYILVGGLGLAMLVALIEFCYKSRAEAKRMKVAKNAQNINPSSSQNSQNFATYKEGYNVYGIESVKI
Summary of the method: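 Stable GluA2 flip (unedited) cells seeded to confluence 2-3 days before assay; washed in HEPES buffer (145 NaCl, 5 KCl, 2 CaCl2, 1 MgCl2, 5.5 glucose, pH 7.3), loaded with 2 μM Fluo4-AM 60 min at room temperature. FLIPR dual addition: compound 5 min before 100 μM glutamate; fluorescence rise expressed against maximal cyclothiazide response, fitted pEC50 and Asym max; n ≥ 3.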

[3] = Inhibition of human CYP450 by fluorescence assay; assay type: ADME
Summary of the method: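 Recombinant human CYP1A2, 2C9, 2C19, 2D6 and 3A4 bactosomes (0.1 mg/mL protein) preincubated 10 min at 37 °C in 50 mM potassium phosphate pH 7.4 with test compound (0.1–10 μM, methanol 3–4.5% final) and fluorogenic probe: ethoxyresorufin 0.5 μM (1A2), FCA 50 μM (2C9), BMC 10 μM (2C19), MMC 10 μM (2D6), DEF 1 μM or 7-BQ 25 μM (3A4). NADPH-regenerating system added; fluorescent metabolite read 10 min; rate as % control; IC50 fitted; triplicate.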

[4] = Distribution coefficient, log D of the compound; assay type: physicochemical; details: octanol/water
[5] = Plasma protein binding in rat at 3 mg/kg, po; assay type: ADME, organism-based; design: dose 3 mg/kg, route oral; details: read-out: PPB (converted)
[6] = Kinetic solubility of the compound in phosphate buffered saline of pH 7.4; assay type: physicochemical
Summary of the method: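 Kinetic solubility: 10 mM DMSO stock, 5 μL diluted to 100 μL with pH 7.4 phosphate-buffered saline, equilibrated 1 h at room temperature, filtered, filtrate quantified by calibrated flow-injection chemiluminescent nitrogen detection.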

[7] = test system: Brain; assay: Brain tissue binding in rat at 3 mg/kg, po; assay type: ADME, organism-based; design: dose 3 mg/kg, route oral; details: in vivo
[8] = Clearance in rat at 3 mg/kg, po; assay type: ADME, organism-based; design: dose 3 mg/kg, route oral; details: in vivo
Summary of the method: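 Rats dosed orally at 3 mg/kg; blood sampled via the hepatic portal vein and heart. Estimated clearance derived from in vivo hepatic extraction, taking rat liver blood flow as 85 (mL/min)/kg.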

[9] = in vivo; details: rat, po, 3 mg/kg
[10] = Apparent permeability of the compound; assay type: ADME; details: not told
Summary of the method: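 Artificial membrane permeability: donor holds 10 mM sample in pH 7.05 phosphate buffer with 0.5% hydroxypropylcyclodextrin. Membrane is 1.8% phosphatidylcholine and 1% cholesterol in decane. Donor and acceptor concentrations measured by LCMS after 3 h at room temperature; permeability expressed in nm/s.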

[11] = target: T1, Glutamate receptor 2; assay: Allosteric modulation of human recombinant GluA2 receptor flip isoform expressed in HEK293 cells assessed as potentiation of glutamate-induced calcium influx by Fluo-4/FLIPR method; assay type: cell-based
Summary of the method: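 Stable GluA2 flip (unedited) cell line grown in DMEM/F12 with 10% FBS and seeded to confluence 2-3 days before use. Cells washed in HEPES buffer (pH 7.3) and loaded with 2 μM Fluo-4 AM for 60 min at room temperature. On FLIPR, compound was added 5 min before 100 μM glutamate. pEC50 and asymptotic maximum are relative to the maximal response to cyclothiazide, n ≥ 3.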

[12] = Cmax in rat at 3 mg/kg, po; assay type: ADME, organism-based; design: dose 3 mg/kg, route oral; details: in vivo
[13] = target: Cytochrome P450 2C9 (Homo sapiens, UniProt P11712); assay: Inhibition of human CYP2C9 by fluorescence assay; assay type: ADME
Sequence of Cytochrome P450 2C9 (P11712 whole entry): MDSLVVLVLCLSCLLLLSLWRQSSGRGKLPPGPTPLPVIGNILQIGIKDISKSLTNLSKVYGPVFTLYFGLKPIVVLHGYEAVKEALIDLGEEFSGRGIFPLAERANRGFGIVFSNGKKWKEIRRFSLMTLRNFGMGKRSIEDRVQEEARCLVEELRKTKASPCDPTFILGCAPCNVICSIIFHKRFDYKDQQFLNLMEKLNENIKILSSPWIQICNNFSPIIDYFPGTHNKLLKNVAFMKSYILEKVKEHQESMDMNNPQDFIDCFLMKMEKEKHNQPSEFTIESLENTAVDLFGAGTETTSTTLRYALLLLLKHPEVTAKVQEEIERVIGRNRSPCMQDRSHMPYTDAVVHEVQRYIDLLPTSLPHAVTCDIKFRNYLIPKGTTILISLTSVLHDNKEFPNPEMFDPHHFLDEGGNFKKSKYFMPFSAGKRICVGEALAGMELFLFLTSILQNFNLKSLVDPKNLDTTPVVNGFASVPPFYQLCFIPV
Summary of the method: (§1)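 Recombinant human CYP bactosomes (0.1 mg/mL) in 50 mM potassium phosphate pH 7.4, preincubated 10 min at 37 °C with test compound (0.1-10 μM, 7 concentrations) and fluorogenic substrate. Substrates: ethoxyresorufin 0.5 μM (1A2), FCA 50 μM (2C9), BMC 10 μM (2C19), MMC 10 μM (2D6), DEF 1 μM or 7-BQ 25 μM (3A4). Reaction started with NADPH regenerating system; metabolite formation read over 10 min. IC50 from percent of control rate; miconazole control; triplicate.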

[14] = target: Cytochrome P450 3A4 (Homo sapiens, UniProt P08684); assay: Inhibition of human CYP3A4 by fluorescence assay; assay type: ADME; summary of the method: as §1
Sequence of Cytochrome P450 3A4 (P08684 whole entry): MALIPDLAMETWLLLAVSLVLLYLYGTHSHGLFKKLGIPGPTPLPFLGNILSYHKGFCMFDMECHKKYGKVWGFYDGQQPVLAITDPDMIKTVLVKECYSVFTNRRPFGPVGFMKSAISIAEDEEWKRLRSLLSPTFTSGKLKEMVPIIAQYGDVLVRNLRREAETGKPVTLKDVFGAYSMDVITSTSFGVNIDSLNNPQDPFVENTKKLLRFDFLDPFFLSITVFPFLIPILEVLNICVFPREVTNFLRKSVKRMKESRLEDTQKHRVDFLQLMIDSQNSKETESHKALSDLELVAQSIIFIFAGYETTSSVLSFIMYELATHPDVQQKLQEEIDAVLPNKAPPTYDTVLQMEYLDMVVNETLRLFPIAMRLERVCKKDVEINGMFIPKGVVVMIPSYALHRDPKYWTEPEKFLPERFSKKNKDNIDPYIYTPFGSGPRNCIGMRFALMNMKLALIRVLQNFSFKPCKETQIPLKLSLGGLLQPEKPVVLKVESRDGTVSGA

[15] = AUC (0 to t) in rat blood at 3 mg/kg, po; assay type: ADME, organism-based; design: dose 3 mg/kg, route oral; details: whole blood
[16] = target: Cytochrome P450 2D6 (Homo sapiens, UniProt P10635); assay: Inhibition of human CYP2D6 by fluorescence assay; assay type: ADME; summary of the method: as §1
Sequence of Cytochrome P450 2D6 (P10635 whole entry): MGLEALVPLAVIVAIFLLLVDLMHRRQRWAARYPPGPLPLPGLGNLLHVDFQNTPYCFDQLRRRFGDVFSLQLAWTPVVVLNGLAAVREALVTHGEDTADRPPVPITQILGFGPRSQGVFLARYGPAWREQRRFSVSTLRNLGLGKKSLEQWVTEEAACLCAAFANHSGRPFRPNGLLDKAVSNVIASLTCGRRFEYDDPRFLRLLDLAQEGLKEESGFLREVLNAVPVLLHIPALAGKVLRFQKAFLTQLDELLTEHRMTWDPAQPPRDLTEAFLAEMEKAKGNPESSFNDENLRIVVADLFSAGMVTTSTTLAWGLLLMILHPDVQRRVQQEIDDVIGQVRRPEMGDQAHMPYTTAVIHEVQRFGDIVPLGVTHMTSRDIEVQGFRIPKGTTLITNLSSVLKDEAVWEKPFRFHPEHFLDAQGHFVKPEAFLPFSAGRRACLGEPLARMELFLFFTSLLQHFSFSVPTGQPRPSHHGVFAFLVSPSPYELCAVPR

[17] = target: Cytochrome P450 2C19 (Homo sapiens, UniProt P33261); assay: Inhibition of human CYP2C19 by fluorescence assay; assay type: ADME; summary of the method: as §1
Sequence of Cytochrome P450 2C19 (P33261 whole entry): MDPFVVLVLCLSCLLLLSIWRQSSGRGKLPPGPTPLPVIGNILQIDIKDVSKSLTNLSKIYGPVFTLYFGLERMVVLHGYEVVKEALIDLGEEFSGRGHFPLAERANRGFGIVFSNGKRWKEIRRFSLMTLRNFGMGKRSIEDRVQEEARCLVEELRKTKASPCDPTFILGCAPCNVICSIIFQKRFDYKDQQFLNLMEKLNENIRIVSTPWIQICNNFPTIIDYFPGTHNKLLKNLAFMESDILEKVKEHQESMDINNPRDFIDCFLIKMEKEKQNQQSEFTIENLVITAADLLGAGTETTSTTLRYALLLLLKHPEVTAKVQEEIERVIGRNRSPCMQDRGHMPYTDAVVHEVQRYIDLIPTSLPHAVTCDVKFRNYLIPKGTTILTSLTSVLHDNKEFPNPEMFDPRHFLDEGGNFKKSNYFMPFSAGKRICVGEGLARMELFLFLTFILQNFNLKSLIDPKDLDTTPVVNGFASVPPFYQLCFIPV

[18] = Distribution coefficient, log D of the compound at pH 7.4; assay type: physicochemical; details: octanol/water
[19] = Cmax in rat blood at 3 mg/kg, po; assay type: ADME, organism-based; design: dose 3 mg/kg, route oral; details: whole blood
[20] = target: T2, Cytochrome P450 1A2 (Homo sapiens, UniProt P05177); assay: Inhibition of human CYP1A2 by fluorescence assay; assay type: ADME; summary of the method: as §1
T2 sequence (P05177 whole entry): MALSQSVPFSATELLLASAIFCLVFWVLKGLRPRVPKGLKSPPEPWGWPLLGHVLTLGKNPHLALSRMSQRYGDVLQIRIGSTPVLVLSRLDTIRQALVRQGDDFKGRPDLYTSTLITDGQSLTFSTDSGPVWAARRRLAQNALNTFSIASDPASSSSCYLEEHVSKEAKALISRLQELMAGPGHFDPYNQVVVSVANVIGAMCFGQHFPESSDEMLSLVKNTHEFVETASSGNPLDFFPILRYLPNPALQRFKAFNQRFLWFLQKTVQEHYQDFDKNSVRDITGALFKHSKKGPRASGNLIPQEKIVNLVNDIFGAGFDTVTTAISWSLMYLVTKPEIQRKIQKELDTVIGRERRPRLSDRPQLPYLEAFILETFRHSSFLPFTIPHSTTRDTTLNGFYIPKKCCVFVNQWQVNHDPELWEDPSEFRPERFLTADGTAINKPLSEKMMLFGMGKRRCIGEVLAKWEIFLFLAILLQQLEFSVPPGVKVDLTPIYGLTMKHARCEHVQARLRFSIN

SMILES | AUC(0-t) [1] [ng·h/mL] | Activity [2] [%] | logD [4] | fraction unbound [5] | solubility kinetic [6] [µg/mL] | Brain tissue binding (% bound) [7] [%] | CL/F [8] [mL/min/kg] | Kp ([9]; brain and blood) | EC50 [11] [µM] | Cmax [12] [ng/mL] | IC50 [13] [µM] | IC50 [20] [µM] | also measured
O=S1(=O)CCCN1Cc1ccc(-n2nc(C(F)(F)F)c3c2CCCC3)cc1 | 364 | 118 | 3.3 | 0.032 | 12 (≈ 30 µM) | 99.5 | 41 | 2.5 | 10 | 136 |  |  | IC50 [3]: > 10 µM; Papp [10]: 40 ×10⁻⁶ cm/s
O=C(Cc1ccc(-n2nc(C(F)(F)F)c3c2CCCC3)cc1F)N1CCCC1 | 248 | 79 | 3.7 | 0.002 | 41 (≈ 104 µM) | 99.4 | 55 | 0.3 | 1.26 | 111 | 7 |  | 
O=C1CCCN1Cc1ccc(-n2nc(C(F)(F)F)c3c2COCC3)cc1 |  | 116 |  | 0.057 | 123 (≈ 337 µM) | 94.9 |  |  | 5.01 |  | > 10 | > 10 | IC50 [14]: > 10 µM; AUC(0-t) [15]: 824 ng·h/mL; IC50 [16]: > 10 µM; IC50 [17]: > 10 µM; Papp [10]: 44 ×10⁻⁶ cm/s; logD [18]: 2.6; Cmax [19]: 331 ng/mL
O=C(Cc1ccc(-n2nc(C(F)(F)F)c3c2CCCC3)cc1)NC1CCCC1 |  | 100 |  |  |  |  |  |  | 63.1 |  | 0.2 |  | IC50 [14]: 0.7 µM; IC50 [16]: 8 µM
O=S(=O)(NCc1ccc(-n2nc(C(F)(F)F)c3c2CCCC3)cc1)C1CC1 |  | 112 | 3.2 |  | 12 (≈ 30 µM) |  |  |  | 10 |  |  |  | IC50 [3]: > 10 µM
O=C(Cc1ccc(-n2nc(C(F)(F)F)c3c2CCCC3)cc1)N1CCCC1 | 166 | 82 | 3.3 | 0.004 | 77 (≈ 204 µM) | 98.1 | 55 | 0.9 | 3.16 | 95 | 3 |  | 
CN(C)C(=O)Cc1ccc(-n2nc(C(F)(F)F)c3c2CCCC3)cc1 | 262 | 107 | 2.3 | 0.022 | 118 (≈ 336 µM) | 98.8 | 47 | 2.8 | 2 | 260 | 7 |  | 
O=C1CCCN1Cc1ccc(-n2nc(C(F)(F)F)c3c2CCCC3)cc1 | 231 | 132 | 2.4 | 0.016 | 110 (≈ 303 µM) | 99.4 | 54 |  | 1 | 121 | 5 | 1 | Kp ([9]; brain): 1.4
CCCCN(C)C(=O)c1ccc(-n2nc(C(F)(F)F)c3c2CCCC3)cc1 |  | 86 | 3.2 |  | 65 (≈ 171 µM) |  |  |  | 15.8 |  | 6 |  | IC50 [16]: 8 µM
CN(C)S(=O)(=O)c1ccc(-n2nc(C(F)(F)F)c3c2CCCC3)cc1 |  | 63 | 3.1 |  | 5 (≈ 13.4 µM) |  |  |  | 20 |  | 2 |  | 
CCC(=O)NCc1ccc(-n2nc(C(F)(F)F)c3c2CCCC3)cc1 |  | 98 | 3.6 |  | 62 (≈ 176 µM) |  |  |  | 2.51 |  | 8 | 3.5 | 
CC(C(=O)N1CCCC1)c1ccc(-n2nc(C(F)(F)F)c3c2CCCC3)cc1 (stereo unspecified) |  | 81 | 2.3 |  | 59 (≈ 151 µM) |  |  |  | 25.1 |  | 1 | 6 | 
O=C(N1CCCC1)C1(c2ccc(-n3nc(C(F)(F)F)c4c3CCCC4)cc2)CC1 |  | 37 | 3.8 |  | 31 (≈ 76.8 µM) |  |  |  | 31.6 |  | 0.3 |  | IC50 [14]: 6 µM; IC50 [17]: 7 µM
